Values joined by “and” are separate entries in the source; they are usually repeats but may differ in a detail not shown here. Identical values can stand only once.
Assays:
[1] = organism: Rattus norvegicus; experiment: The compound was tested for anti-uterotrophic activity in immature rats(Dosage 100 ug); assay type: functional
Outline: (§1)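 Holtzman rats, immature (19-20 days, 40-45 g), in groups of six. Each rat received estradiol 1 µg/day sc in corn oil plus compound sc in corn oil as a daily per-rat dose, for 3 days. Rats killed on day 4. Inhibition of estradiol-driven uterine wet weight (weighed to 0.1 mg).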

[2] = organism: Rattus norvegicus; experiment: The compound was tested for uterotropic activity in immature rats(Dosage 1000 ug); assay type: functional
Outline: (§2)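 Holtzman rats, immature (19-20 days, 40-45 g), in groups of six. Compound given subcutaneously in corn oil as a daily per-rat dose for 3 days. Rats killed on day 4 and uterine wet weight recorded to the nearest 0.1 mg.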

[3] = organism: Rattus norvegicus; experiment: The compound was tested for anti-uterotrophic activity in immature rats(Dosage 1 ug); assay type: functional; outline: as §1
[4] = organism: Rattus norvegicus; experiment: The compound was tested for anti-uterotrophic activity in immature rats(Dosage 10 microg); assay type: functional; outline: as §1
[5] = organism: Rattus norvegicus; experiment: The compound was tested for uterotropic activity in immature rats(Dosage 10 ug); assay type: functional; outline: as §2
[6] = organism: Rattus norvegicus; experiment: The compound was tested for uterotropic activity in immature rats(Dosage 100 ug); assay type: functional; outline: as §2
[7] = organism: Rattus norvegicus; experiment: The compound was tested for anti-uterotrophic activity in immature rats(Dosage 1000 ug); assay type: functional; outline: as §1
[8] = organism: Rattus norvegicus; experiment: The compound was tested for uterotropic activity in immature rats(Dosage 1 ug); assay type: functional; outline: as §2
[9] = test system: Rattus norvegicus; experiment: The compound was tested for the progression of no of tumors at 10 mg/kg dose after peroral administration (experiment-I); assay type: functional; conditions: route oral
Outline: (§3)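 DMBA-induced mammary tumors in female Sprague-Dawley rats. Compound given orally twice daily in PEG-400:water (1:1) for 21 days; controls received vehicle alone. Tumors measured by caliper at start and weekly; area is largest × smallest diameter. Tumors scored as complete or partial remission, no change or progression. Mean ± SE.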

[10] = test system: Rattus norvegicus; experiment: The compound was tested for the progression of no of tumors at 10 mg/kg dose after peroral administration (experiment-2); assay type: functional; conditions: route oral; outline: as §3
[11] = test system: Rattus norvegicus; experiment: The compound was tested for the % change of tumor area at 1 mg/kg dose after peroral administration (experiment-I); assay type: functional; conditions: route oral; outline: as §3
[12] = test system: Rattus norvegicus; experiment: The compound was tested for the % change of tumor area at 10 mg/kg dose after peroral administration (experiment-2); conditions: route oral
[13] = test system: Rattus norvegicus; experiment: The compound was tested for the no of tumors at 10 mg/kg dose finish of the experiment after peroral administration (experiment-2); assay type: functional; conditions: route oral; outline: as §3
[14] = test system: Rattus norvegicus; experiment: The compound was tested for no of tumors with complete remission at 10 mg/kg dose after peroral administration (experiment-I); assay type: functional; conditions: route oral; outline: as §3
[15] = test system: Rattus norvegicus; experiment: The compound was tested for no of tumors without change at 1 mg/kg dose after peroral administration (experiment-I); assay type: functional; conditions: route oral; outline: as §3
[16] = test system: Rattus norvegicus; experiment: The compound was tested for the no of tumors at 10 mg/kg dose start of the experiment after peroral administration (experiment-2); assay type: functional; conditions: route oral; outline: as §3
[17] = test system: Rattus norvegicus; experiment: The compound was tested for no of tumors with partial remission at 1 mg/kg dose after peroral administration (experiment-I); assay type: functional; conditions: route oral; outline: as §3
[18] = test system: Rattus norvegicus; experiment: The compound was tested for no of tumors with partial remission at 10 mg/kg dose after peroral administration (experiment-2); assay type: functional; conditions: route oral; outline: as §3
[19] = test system: Rattus norvegicus; experiment: The compound was tested for no of tumors without change at 10 mg/kg dose after peroral administration (experiment-I); assay type: functional; conditions: route oral; outline: as §3
[20] = test system: Rattus norvegicus; experiment: The compound was tested for the no of tumors at 1 mg/kg dose finish of the experiment after peroral administration (experiment-I); assay type: functional; conditions: route oral; outline: as §3
[21] = test system: Rattus norvegicus; experiment: The compound was tested for the progression of no of tumors at 1 mg/kg dose after peroral administration (experiment-I); assay type: functional; conditions: route oral; outline: as §3
[22] = test system: Rattus norvegicus; experiment: The compound was tested for the no of tumors at 10 mg/kg dose finish of the experiment after peroral administration (experiment-I); assay type: functional; conditions: route oral; outline: as §3
[23] = test system: Rattus norvegicus; experiment: The compound was tested for the no of tumors at 10 mg/kg dose start of the experiment after peroral administration (experiment-I); assay type: functional; conditions: route oral; outline: as §3
[24] = test system: Rattus norvegicus; experiment: The compound was tested for no of tumors with partial remission at 10 mg/kg dose after peroral administration (experiment-I); assay type: functional; conditions: route oral; outline: as §3
[25] = test system: Rattus norvegicus; experiment: The compound was tested for no of tumors without change at 10 mg/kg dose after peroral administration (experiment-2); assay type: functional; conditions: route oral; outline: as §3
[26] = test system: Rattus norvegicus; experiment: The compound was tested for the no of tumors at 1 mg/kg dose start of the experiment after peroral administration (experiment-I); assay type: functional; conditions: route oral; outline: as §3
[27] = test system: Rattus norvegicus; experiment: The compound was tested for no of tumors with complete remission at 1 mg/kg dose after peroral administration (experiment-I); assay type: functional; conditions: route oral; outline: as §3
[28] = test system: Rattus norvegicus; experiment: The compound was tested for the growth of mammary tumors in rats at 1 mg/kg dose after peroral administration at the end of the exp-1; assay type: functional; conditions: route oral; outline: as §3
[29] = test system: Rattus norvegicus; experiment: The compound was tested for no of tumors with complete remission at 10 mg/kg dose after peroral administration (experiment-2); assay type: functional; conditions: route oral; outline: as §3
[30] = test system: Rattus norvegicus; experiment: The compound was tested for the growth of tumors at 10 mg/kg dose start of the experiment after peroral administration (experiment-2); assay type: functional; conditions: route oral; outline: as §3
[31] = test system: Rattus norvegicus; experiment: The compound was tested for serum prolactin level in rats at 10 mg/kg dose after peroral administration; assay type: functional, organism-based; set-up: dose 10 mg/kg
[32] = test system: Rattus norvegicus; experiment: The compound was tested for the growth of mammary tumors in rats at 10 mg/kg dose after peroral administration at the end of the exp-2; assay type: functional; conditions: route oral; outline: as §3
[33] = test system: Rattus norvegicus; experiment: The compound was tested for the growth of tumors at 10 mg/kg dose finish of the experiment after peroral administration (experiment-2); assay type: functional; conditions: route oral; outline: as §3
[34] = test system: Rattus norvegicus; experiment: The compound was tested for serum prolactin level in rats at 1 mg/kg dose after peroral administration exp1; assay type: functional, organism-based; set-up: dose 1 mg/kg
[35] = test system: Rattus norvegicus; experiment: The compound was tested for serum LH level in rats at 1 mg/kg dose after peroral administration; assay type: functional, organism-based; set-up: dose 1 mg/kg
[36] = test system: Rattus norvegicus; experiment: The compound was tested for serum prolactin level in rats at 1 mg/kg dose after peroral administration; assay type: functional, organism-based; set-up: dose 1 mg/kg
[37] = organism: Rattus norvegicus; experiment: The compound was tested for uterotropic activity in immature rats(Dosage 0.1 ug); assay type: functional; outline: as §2

O=C(c1ccc(OCCN2CCCC2)cc1)c1c(-c2ccc(O)cc2)sc2cc(O)ccc12 [LY-117018] was tested, and the Mean uterine weight [1] was 42.7 mg, the Mean uterine weight [2] was 40.7 mg and the Mean uterine weight [3] was 61.7 mg. For the same molecule, the Mean uterine weight [4] was 44.5 mg, the Mean uterine weight [5] was 46.6 mg and the Mean uterine weight [6] was 43.9 mg. The Mean uterine weight [7] was 36.1 mg and the Mean uterine weight [8] was 55.1 mg.
For O=C(c1ccc(OCCN2CCCCC2)cc1)c1c(-c2ccc(O)cc2)sc2cc(O)ccc12 [RALOXIFENE], the Mean uterine weight [1] was 32.5 mg, the Mean uterine weight [2] was 35.4 mg and the Mean uterine weight [3] was 48.7 mg. For the same molecule, the Mean uterine weight [4] was 36.7 mg, the Mean uterine weight [5] was 42.2 mg and the Mean uterine weight [6] was 42.7 mg. For the same molecule, the Mean uterine weight [7] was 28.9 mg and the Mean uterine weight [8] was 48.6 mg.
Molecule CN(C)CCOc1ccc(C(=O)c2c(-c3ccc(O)cc3)sc3cc(O)ccc23)cc1 has a Mean uterine weight [1] of 64.7 mg, a Mean uterine weight [2] of 71.5 mg and a Mean uterine weight [3] of 54.7 mg. For the same molecule, the Mean uterine weight [4] was 54.3 mg, the Mean uterine weight [5] was 55 mg and the Mean uterine weight [6] was 66 mg. For the same molecule, the Mean uterine weight [7] was 70.8 mg and the Mean uterine weight [8] was 44.6 mg.
With Cl.O=C(c1ccc(OCCN2CCCCC2)cc1)c1c(-c2ccc(O)cc2)sc2cc(O)ccc12 [RALOXIFENE HYDROCHLORIDE] the No. of tumours [9] was 4, the No. of tumours [10] was 2 and the % change tumor area [11] was 132% and 378%. It also gave a % change tumor area [12] of 417%, a No. of tumours [13] of 5 and a No. of tumours [14] of 1. It also gave a No. of tumours [15] of 4, a No. of tumours [16] of 9 and a No. of tumours [17] of 2. For the same molecule, the No. of tumours [18] was 2, the No. of tumours [19] was 2 and the No. of tumours [20] was 9. It also gave a No. of tumours [21] of 2, a No. of tumours [22] of 13 and a No. of tumours [23] of 9. It also gave a No. of tumours [24] of 2, a No. of tumours [25] of 1 and a No. of tumours [26] of 9. The No. of tumours [27] was 1, the Tumor area [28] was 33.3 mm**2 and <77.3 mm**2 and the No. of tumours [29] was 4.
For CC/C(=C(\c1ccccc1)c1ccc(OCCN(C)C)cc1)c1ccccc1 [TAMOXIFEN], the No. of tumours [10] was 3, the % change tumor area [12] was 7 and the Mean uterine weight [1] was 72.1 mg. The Mean uterine weight [2] was 70.1 mg, the No. of tumours [18] was 3 and the Mean uterine weight [3] was 64.1 mg. For the same molecule, the No. of tumours [30] was 11, the Serum prolactin level [31] was 0.000126 mg/mL and the Mean uterine weight [4] was 62.1 mg. The Mean uterine weight [5] was 64.8 mg, the Mean uterine weight [6] was 65.6 mg and the Tumor area [32] was 43.4 mm**2 and <46.4 mm**2. For the same molecule, the Mean uterine weight [7] was 74.1 mg, the No. of tumours [25] was 2 and the No. of tumours [33] was 7. It also gave a Mean uterine weight [8] of 38.9 mg and a No. of tumours [29] of 3.
CC(C)N(CCOc1ccc(C(=O)c2c(-c3ccc(O)cc3)sc3cc(O)ccc23)cc1)C(C)C showed a Mean uterine weight [1] of 69.5 mg, a Mean uterine weight [2] of 60.4 mg and a Mean uterine weight [3] of 60.1 mg. For the same molecule, the Mean uterine weight [4] was 58.7 mg, the Mean uterine weight [5] was 50 mg and the Mean uterine weight [6] was 62.1 mg. The Mean uterine weight [7] was 70.2 mg and the Mean uterine weight [8] was 37.3 mg.
In the case of O=C(c1ccc(OCCN2CCCCC2)cc1)c1c(-c2ccc(O)cc2)sc2cc(O)ccc12, the Serum prolactin level [34] is reported as 0.000204 mg/mL, the Serum LH level [35] is reported as 3.08e-05 mg/mL and 2.77e-05 mg/mL and the Serum prolactin level [31] is reported as 0.000711 mg/mL. The Serum prolactin level [36] was 7.24e-05 mg/mL.
Molecule CCN(CC)CCOc1ccc(C(=O)c2c(-c3ccc(O)cc3)sc3cc(O)ccc23)cc1 has a Mean uterine weight [1] of 66.4 mg, a Mean uterine weight [2] of 66.5 mg and a Mean uterine weight [3] of 56.2 mg. For the same molecule, the Mean uterine weight [4] was 61.3 mg, the Mean uterine weight [5] was 53.6 mg and the Mean uterine weight [6] was 67.6 mg. The Mean uterine weight [7] was 66 mg and the Mean uterine weight [8] was 45.4 mg.
Work on O=C(c1ccc(OCCN2CCCCCC2)cc1)c1c(-c2ccc(O)cc2)sc2cc(O)ccc12 yielded a Mean uterine weight [1] of 39.7 mg, a Mean uterine weight [2] of 40.1 mg and a Mean uterine weight [3] of 56.3 mg. The Mean uterine weight [4] was 52.7 mg, the Mean uterine weight [5] was 46.6 mg and the Mean uterine weight [6] was 43.9 mg. It also gave a Mean uterine weight [7] of 36.7 mg and a Mean uterine weight [8] of 52.7 mg.
For C[C@]12CC[C@@H]3c4ccc(O)cc4CC[C@H]3[C@@H]1CC[C@@H]2O [ESTRADIOL], the Mean uterine weight [37] was 82.3 mg.

Reference: ChEMBL document CHEMBL1122701, “Antiestrogens. 2. Structure-activity studies in a series of 3-aroyl-2-arylbenzo[b]thiophene derivatives leading to [6-hydroxy-2-(4-hydroxyphenyl)benzo[b]thien-3-yl] [4-[2-(1-piperidinyl)ethoxy]-phenyl]methanone hydrochloride (LY156758), a remarkably effective estrogen antagonist with only minimal …” (1984)
